Results: ChEMBL document CHEMBL1158464, “Structure-activity relationships and cancer-cell selective toxicity of novel inhibitors of glioma-associated oncogene homologue 1 (Gli1) mediated transcription” (J Med Chem, 2009)
Activity calls are given as the source filed them. No cut-off for these calls is given here.

system: C3H 10T1/2; test: Inhibition of Photinus pyralis and Renilla luciferase expression exogenously transfected in mouse C3H10T1/2 cell lysate at 40 uM after 40 mins at room temperature by promega steady-glo luciferase assay; type: functional, cell-free; details: not given

Structure (SMILES) | inhibition
CCCN(CCc1ccc(O)cc1)C(=O)[C@@H](C)c1cccc(C(=O)c2ccccc2)c1 | inactive

system: not listed separately; test: Cytotoxicity against mouse C3H10T1/2 cells; type: cell-based; details: c3h 10t1/2

Structure (SMILES) | Activity
O=C(Cc1c[nH]c2ccc(OCc3ccccc3)cc12)NCCc1ccc(O)cc1 | Toxic

system: Raji; test: Cytotoxicity against human Raji cells at 40 uM/well after 68 hrs by alamar blue assay; type: functional, cell-based; details: not given
In short: (§1)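 Cells plated in appropriate medium 24 h before compound. A 10 mM DMSO stock was diluted in EMEM to 160 µM (4×) and added in triplicate to a final 40 µM. Incubated 68 h at 37 °C, then Alamar Blue for 4 h at 37 °C. Fluorescence read at ex 510/em 590 nm. Viability taken relative to DMSO control wells.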

Structure (SMILES) | Activity
CCCN(CCc1ccc(O)cc1)C(=O)[C@@H](C)c1cccc(C(=O)c2ccccc2)c1 | Active
O=C(Cc1c[nH]c2ccc(OCc3ccccc3)cc12)NCCc1ccc(O)cc1 | Active

system: C3H 10T1/2; test: Inhibition of human Gli1 protein expression exogenously transfected in mouse C3H10T1/2 cells at 40 uM by Western blot analysis; type: functional, cell-based; details: not given

Structure (SMILES) | inhibition
CCCN(CCc1ccc(O)cc1)C(=O)[C@@H](C)c1cccc(C(=O)c2ccccc2)c1 | inactive

system: not listed separately; test: Stability in mouse C3H10T1/2 cells assessed as compound degradation at 40 uM after 24 hrs by LCMS analysis; type: ADME, cell-based; details: c3h 10t1/2, 24 h

Structure (SMILES) | Stability
CCCN(CCc1ccc(O)cc1)C(=O)[C@@H](C)c1cccc(C(=O)c2ccccc2)c1 | Stable

target: T1, Zinc finger protein GLI1 (Homo sapiens) (UniProt P08151); test: Inhibition of endogenously overexpressed Gli1-mediated transcriptional activity in human Rh30 cells at 10 uM after 24 hrs by luciferase reporter gene assay; type: cell-based; details: not given
T1 sequence (whole entry): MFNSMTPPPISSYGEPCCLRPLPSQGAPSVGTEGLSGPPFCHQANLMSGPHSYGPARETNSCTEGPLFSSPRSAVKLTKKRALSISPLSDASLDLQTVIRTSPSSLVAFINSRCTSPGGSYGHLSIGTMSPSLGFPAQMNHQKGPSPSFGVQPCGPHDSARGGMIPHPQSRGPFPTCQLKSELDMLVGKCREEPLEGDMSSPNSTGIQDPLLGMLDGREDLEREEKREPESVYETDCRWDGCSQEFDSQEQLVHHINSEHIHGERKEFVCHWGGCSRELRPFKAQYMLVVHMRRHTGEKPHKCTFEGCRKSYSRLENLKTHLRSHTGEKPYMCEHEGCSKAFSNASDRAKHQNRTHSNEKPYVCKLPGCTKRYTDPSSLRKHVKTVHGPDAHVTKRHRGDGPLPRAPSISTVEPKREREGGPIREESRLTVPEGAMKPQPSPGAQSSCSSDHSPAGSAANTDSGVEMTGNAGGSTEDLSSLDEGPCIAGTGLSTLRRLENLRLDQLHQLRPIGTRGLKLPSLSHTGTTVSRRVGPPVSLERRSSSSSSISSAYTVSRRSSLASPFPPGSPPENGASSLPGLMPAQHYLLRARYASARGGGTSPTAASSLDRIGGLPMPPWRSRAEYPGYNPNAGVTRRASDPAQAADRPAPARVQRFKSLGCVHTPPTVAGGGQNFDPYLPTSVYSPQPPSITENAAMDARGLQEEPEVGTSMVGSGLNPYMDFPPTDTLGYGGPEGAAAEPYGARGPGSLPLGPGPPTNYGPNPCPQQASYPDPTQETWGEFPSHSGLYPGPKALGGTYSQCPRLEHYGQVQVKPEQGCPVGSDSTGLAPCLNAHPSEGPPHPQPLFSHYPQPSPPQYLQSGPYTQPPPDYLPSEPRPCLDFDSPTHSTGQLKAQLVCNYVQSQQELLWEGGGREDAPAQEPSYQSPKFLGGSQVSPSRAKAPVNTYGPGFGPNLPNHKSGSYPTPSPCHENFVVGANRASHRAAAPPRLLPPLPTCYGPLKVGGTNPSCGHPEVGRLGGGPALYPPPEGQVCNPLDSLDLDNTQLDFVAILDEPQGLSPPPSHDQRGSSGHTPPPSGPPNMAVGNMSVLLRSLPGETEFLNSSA
In short: (§2)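 Human Rh30 rhabdomyosarcoma cells (endogenous Gli1, no exogenous Gli1) in RPMI-1640 with 10% FBS were transfected overnight with Fugene6, GliLuc-BS (500 ng/mL) and pRL-CMV (2.5 ng/mL). Cells were replated, given compound or DMSO 18 h later, and exposed for 24 h at 37 °C, 5% CO2. Read-out was dual luciferase firefly/Renilla, triplicate, DMSO = 0%.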

Structure (SMILES) | inhibition
CCCN(CCc1ccc(O)cc1)C(=O)[C@@H](C)c1cccc(C(=O)c2ccccc2)c1 | Active

system: C3H 10T1/2; test: Inhibition of Photinus pyralis luciferase expression exogenously transfected in mouse C3H10T1/2 cell lysate at 60 uM after 40 mins at room temperature by promega steady-glo luciferase assay; type: functional, cell-free; details: not given

Structure (SMILES) | inhibition
CCCN(CCc1ccc(O)cc1)C(=O)[C@@H](C)c1cccc(C(=O)c2ccccc2)c1 | inactive

system: Daoy; test: Cytotoxicity against human DaOY cells at 40 uM/well after 68 hrs by alamar blue assay; type: functional, cell-based; details: not given; in short: as §1

Structure (SMILES) | Activity
CCCN(CCc1ccc(O)cc1)C(=O)[C@@H](C)c1cccc(C(=O)c2ccccc2)c1 | Active
O=C(Cc1c[nH]c2ccc(OCc3ccccc3)cc12)NCCc1ccc(O)cc1 | Active

system: C3H 10T1/2; test: Inhibition of Photinus pyralis and Renilla luciferase expression exogenously transfected in mouse C3H10T1/2 cell lysate at 60 uM after 40 mins at room temperature by promega steady-glo luciferase assay; type: functional, cell-free; details: not given

Structure (SMILES) | inhibition
CCCN(CCc1ccc(O)cc1)C(=O)[C@@H](C)c1cccc(C(=O)c2ccccc2)c1 | inactive

system: C3H 10T1/2; test: Inhibition of Renilla luciferase expression exogenously transfected in mouse C3H10T1/2 cell lysate at 60 uM after 40 mins at room temperature by promega steady-glo luciferase assay; type: functional, cell-free; details: not given

Structure (SMILES) | inhibition
CCCN(CCc1ccc(O)cc1)C(=O)[C@@H](C)c1cccc(C(=O)c2ccccc2)c1 | inactive

target: T1, Zinc finger protein GLI1 (Homo sapiens); test: Inhibition of endogenously overexpressed Gli1-mediated transcriptional activity in human Rh30 cells at 40 uM after 24 hrs by luciferase reporter gene assay; type: cell-based; details: not given; in short: as §2

Structure (SMILES) | inhibition
CCCN(CCc1ccc(O)cc1)C(=O)[C@@H](C)c1cccc(C(=O)c2ccccc2)c1 | Active

system: C3H 10T1/2; test: Inhibition of Renilla luciferase expression exogenously transfected in mouse C3H10T1/2 cell lysate at 20 uM after 40 mins at room temperature by promega steady-glo luciferase assay; type: functional, cell-free; details: not given

Structure (SMILES) | inhibition
CCCN(CCc1ccc(O)cc1)C(=O)[C@@H](C)c1cccc(C(=O)c2ccccc2)c1 | inactive

target: T1, Zinc finger protein GLI1 (Homo sapiens); test: Inhibition of exogenously transfected human Gli1-mediated transcriptional activity in mouse C3H10T1/2 cells at 40 uM after 24 hrs by luciferase reporter gene assay; type: cell-based; details: C3H 10T1/2
In short: (§3)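 They were replated 18 h later, given compound or DMSO 6 h after plating, and exposed for 24 h at 37 °C, 5% CO2. Lysate was read by dual luciferase as firefly/Renilla, triplicate, DMSO = 0%. IC50 came from curve fitting.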

Structure (SMILES) | inhibition
CCCN(CCc1ccc(O)cc1)C(=O)[C@@H](C)c1cccc(C(=O)c2ccccc2)c1 | Active
O=C(Cc1c[nH]c2ccc(OCc3ccccc3)cc12)NCCc1ccc(O)cc1 | Active

system: HepG2; test: Cytotoxicity against human HepG2 cells at 40 uM/well after 68 hrs by alamar blue assay; type: functional, cell-based; details: not given; in short: as §1

Structure (SMILES) | Activity
CCCN(CCc1ccc(O)cc1)C(=O)[C@@H](C)c1cccc(C(=O)c2ccccc2)c1 | inactive
O=C(Cc1c[nH]c2ccc(OCc3ccccc3)cc12)NCCc1ccc(O)cc1 | inactive

system: C3H 10T1/2; test: Inhibition of Renilla luciferase expression exogenously transfected in mouse C3H10T1/2 cell lysate at 40 uM after 40 mins at room temperature by promega steady-glo luciferase assay; type: functional, cell-free; details: not given

Structure (SMILES) | inhibition
CCCN(CCc1ccc(O)cc1)C(=O)[C@@H](C)c1cccc(C(=O)c2ccccc2)c1 | inactive

system: DU-145; test: Cytotoxicity against human DU145 cells at 40 uM/well after 68 hrs by alamar blue assay; type: functional, cell-based; details: not given; in short: as §1

Structure (SMILES) | Activity
CCCN(CCc1ccc(O)cc1)C(=O)[C@@H](C)c1cccc(C(=O)c2ccccc2)c1 | Active
O=C(Cc1c[nH]c2ccc(OCc3ccccc3)cc12)NCCc1ccc(O)cc1 | Active

system: SJRH30; test: Cytotoxicity against human Rh30 cells at 40 uM/well after 68 hrs by alamar blue assay; type: functional, cell-based; details: not given; in short: as §1

Structure (SMILES) | Activity
CCCN(CCc1ccc(O)cc1)C(=O)[C@@H](C)c1cccc(C(=O)c2ccccc2)c1 | Active
O=C(Cc1c[nH]c2ccc(OCc3ccccc3)cc12)NCCc1ccc(O)cc1 | Active

system: C3H 10T1/2; test: Inhibition of Photinus pyralis luciferase expression exogenously transfected in mouse C3H10T1/2 cell lysate at 40 uM after 40 mins at room temperature by promega steady-glo luciferase assay; type: functional, cell-free; details: not given

Structure (SMILES) | inhibition
CCCN(CCc1ccc(O)cc1)C(=O)[C@@H](C)c1cccc(C(=O)c2ccccc2)c1 | inactive

system: MDA-MB-231; test: Cytotoxicity against human MDA-MB-231 cells at 40 uM/well after 68 hrs by alamar blue assay; type: functional, cell-based; details: not given; in short: as §1

Structure (SMILES) | Activity
CCCN(CCc1ccc(O)cc1)C(=O)[C@@H](C)c1cccc(C(=O)c2ccccc2)c1 | Active
O=C(Cc1c[nH]c2ccc(OCc3ccccc3)cc12)NCCc1ccc(O)cc1 | Active

system: C3H 10T1/2; test: Inhibition of Photinus pyralis luciferase expression exogenously transfected in mouse C3H10T1/2 cell lysate at 20 uM after 40 mins at room temperature by promega steady-glo luciferase assay; type: functional, cell-free; details: not given

Structure (SMILES) | inhibition
CCCN(CCc1ccc(O)cc1)C(=O)[C@@H](C)c1cccc(C(=O)c2ccccc2)c1 | inactive

target: T1, Zinc finger protein GLI1 (Homo sapiens); test: Inhibition of endogenously overexpressed Gli1-mediated transcriptional activity in human Rh30 cells at 20 uM after 24 hrs by luciferase reporter gene assay; type: cell-based; details: not given; in short: as §2

Structure (SMILES) | inhibition
CCCN(CCc1ccc(O)cc1)C(=O)[C@@H](C)c1cccc(C(=O)c2ccccc2)c1 | Active

system: LN-229; test: Cytotoxicity against human LN229 cells at 40 uM/well after 68 hrs by alamar blue assay; type: functional, cell-based; details: not given; in short: as §1

Structure (SMILES) | Activity
CCCN(CCc1ccc(O)cc1)C(=O)[C@@H](C)c1cccc(C(=O)c2ccccc2)c1 | inactive
O=C(Cc1c[nH]c2ccc(OCc3ccccc3)cc12)NCCc1ccc(O)cc1 | inactive

target: T1, Zinc finger protein GLI1 (Homo sapiens); test: Inhibition of exogenously transfected human Gli1-mediated transcriptional activity in mouse C3H10T1/2 cells at 20 uM after 24 hrs by luciferase reporter gene assay; type: cell-based; details: C3H 10T1/2; in short: as §3

Structure (SMILES) | inhibition
CCCN(CCc1ccc(O)cc1)C(=O)[C@@H](C)c1cccc(C(=O)c2ccccc2)c1 | Active
O=C(Cc1c[nH]c2ccc(OCc3ccccc3)cc12)NCCc1ccc(O)cc1 | Active

system: C3H 10T1/2; test: Selectivity ratio of IC50 for exogenously transfected human Gli2 delta-N-mediated transcriptional activity in mouse C3H10T1/2 cells to IC50 for exogenously transfected human Gli1-mediated transcriptional activity in mouse C3H10T1/2 cells; type: cell-based; details: not given
In short: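 Ratio of IC50 values from dose-response curves of dual-luciferase Gli-reporter activity in C3H10T1/2 cells. Cells were transfected with ΔNhGli2 versus hGli1, plus GliLuc-BS and pRL-TK, and exposed to compound for 24 h at 37 °C. Triplicate data.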

Structure (SMILES) | fold change (FC)
CCCN(CCc1ccc(O)cc1)C(=O)[C@@H](C)c1cccc(C(=O)c2ccccc2)c1 | 3

system: BJ; test: Cytotoxicity against human TERT-immortalized human BJ cells at 40 uM/well after 68 hrs by alamar blue assay; type: cell-based; details: not given; in short: as §1

Structure (SMILES) | Activity
CCCN(CCc1ccc(O)cc1)C(=O)[C@@H](C)c1cccc(C(=O)c2ccccc2)c1 | Non-toxic
O=C(Cc1c[nH]c2ccc(OCc3ccccc3)cc12)NCCc1ccc(O)cc1 | Non-toxic

system: C3H 10T1/2; test: Inhibition of human Gli1 protein expression exogenously transfected in mouse C3H10T1/2 cells at 20 uM by Western blot analysis; type: functional, cell-based; details: not given

Structure (SMILES) | inhibition
CCCN(CCc1ccc(O)cc1)C(=O)[C@@H](C)c1cccc(C(=O)c2ccccc2)c1 | inactive

system: C3H 10T1/2; test: Inhibition of Photinus pyralis and Renilla luciferase expression exogenously transfected in mouse C3H10T1/2 cell lysate at 20 uM after 40 mins at room temperature by promega steady-glo luciferase assay; type: functional, cell-free; details: not given

Structure (SMILES) | inhibition
CCCN(CCc1ccc(O)cc1)C(=O)[C@@H](C)c1cccc(C(=O)c2ccccc2)c1 | inactive

target: Zinc finger protein GLI2 (Homo sapiens, UniProt P10070); test: Inhibition of exogenously transfected human Gli2 delta-N-mediated transcriptional activity in mouse C3H10T1/2 cells after 24 hrs by luciferase reporter gene assay; type: cell-based; details: c3h 10t1/2
In short: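 C3H10T1/2 reporter assay run as for hGli1, but with an amino-terminal repressor-domain-deleted hGli2 (ΔNhGli2) in place of hGli1, plus GliLuc-BS and pRL-TK via Fugene6. Compound or DMSO was given for 24 h at 37 °C. Read-out was dual luciferase firefly/Renilla in triplicate, with dose-response curve fitting.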

Zinc finger protein GLI2, sequence (P10070 whole entry, looked up): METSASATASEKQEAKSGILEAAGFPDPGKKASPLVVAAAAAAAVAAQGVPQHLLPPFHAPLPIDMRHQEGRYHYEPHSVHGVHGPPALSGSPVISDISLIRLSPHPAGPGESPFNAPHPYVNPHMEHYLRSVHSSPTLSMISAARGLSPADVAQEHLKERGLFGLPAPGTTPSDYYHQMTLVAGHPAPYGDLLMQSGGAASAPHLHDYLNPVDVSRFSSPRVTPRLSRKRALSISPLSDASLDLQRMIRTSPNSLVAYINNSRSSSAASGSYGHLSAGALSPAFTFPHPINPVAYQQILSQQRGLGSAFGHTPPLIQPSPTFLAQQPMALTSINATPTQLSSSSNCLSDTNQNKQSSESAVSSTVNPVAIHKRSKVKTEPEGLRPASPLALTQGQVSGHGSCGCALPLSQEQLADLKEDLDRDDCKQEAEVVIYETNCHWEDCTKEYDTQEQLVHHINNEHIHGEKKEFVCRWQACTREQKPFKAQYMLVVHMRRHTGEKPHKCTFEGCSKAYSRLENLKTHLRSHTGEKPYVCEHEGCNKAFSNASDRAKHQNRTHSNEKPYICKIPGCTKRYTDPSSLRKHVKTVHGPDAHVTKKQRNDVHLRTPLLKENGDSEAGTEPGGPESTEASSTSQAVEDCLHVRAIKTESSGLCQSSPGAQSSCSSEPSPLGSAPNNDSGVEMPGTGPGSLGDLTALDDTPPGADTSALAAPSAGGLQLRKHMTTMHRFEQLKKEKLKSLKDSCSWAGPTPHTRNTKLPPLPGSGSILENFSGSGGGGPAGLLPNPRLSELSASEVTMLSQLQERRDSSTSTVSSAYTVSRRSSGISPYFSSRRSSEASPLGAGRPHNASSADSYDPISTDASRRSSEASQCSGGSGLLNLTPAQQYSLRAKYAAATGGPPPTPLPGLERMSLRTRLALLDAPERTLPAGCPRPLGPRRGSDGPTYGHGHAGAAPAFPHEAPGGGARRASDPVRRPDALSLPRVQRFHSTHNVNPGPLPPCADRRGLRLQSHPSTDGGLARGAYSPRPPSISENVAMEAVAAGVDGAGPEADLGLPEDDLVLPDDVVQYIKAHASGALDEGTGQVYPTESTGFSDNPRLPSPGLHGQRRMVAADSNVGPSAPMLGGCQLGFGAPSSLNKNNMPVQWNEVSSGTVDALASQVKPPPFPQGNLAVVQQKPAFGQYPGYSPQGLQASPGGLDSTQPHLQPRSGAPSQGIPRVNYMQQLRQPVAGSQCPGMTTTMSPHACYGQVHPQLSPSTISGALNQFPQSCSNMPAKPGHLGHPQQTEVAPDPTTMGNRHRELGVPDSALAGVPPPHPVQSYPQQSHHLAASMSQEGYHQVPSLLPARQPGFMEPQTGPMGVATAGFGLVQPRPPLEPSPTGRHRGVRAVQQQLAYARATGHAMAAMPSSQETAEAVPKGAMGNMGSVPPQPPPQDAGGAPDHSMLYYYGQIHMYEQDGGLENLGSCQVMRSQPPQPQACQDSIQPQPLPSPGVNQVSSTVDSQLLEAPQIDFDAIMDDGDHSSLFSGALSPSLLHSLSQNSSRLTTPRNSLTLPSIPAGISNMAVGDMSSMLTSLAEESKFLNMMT

Structure (SMILES) | IC50
CCCN(CCc1ccc(O)cc1)C(=O)[C@@H](C)c1cccc(C(=O)c2ccccc2)c1 | 23.9 µM
